Test results taken from ChEMBL document CHEMBL4732196, “Structural optimization towards promising β-methyl-4-acrylamido quinoline derivatives as PI3K/mTOR dual inhibitors for anti-cancer therapy: The in vitro and in vivo biological evaluation” (Eur J Med Chem, 2021).

Key:
[1] = target: Cyclin-dependent kinase 18 (Homo sapiens) (UniProt Q07002); experiment: Inhibition of human full length PCTK3 (M3 to F474 residues) expressed in bacterial expression system assessed as residual activity at 10 uM by kinome scan method relative to control
How it was run: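 KINOMEscan binding assay, test compound at 10 μM against a 52-kinase panel. % Ctrl = (compound signal − positive control signal)/(negative control signal − positive control signal) × 100, with DMSO as negative control (100%) and a positive control (0%).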

[2] = target: Tyrosine-protein kinase receptor Tie-1 (Homo sapiens) (UniProt P35590); experiment: Inhibition of human partial length TIE1 (T819 to A1138 residues) expressed in bacterial expression system assessed as residual activity at 10 uM by kinome scan method relative to control
How it was run: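 KINOMEscan competitive binding screen at 10 μM test compound against a 52-kinase panel. Output is % Ctrl = (test signal − positive control signal)/(negative control signal − positive control signal) × 100. DMSO is the negative control (100%) and the positive control is set to 0%.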

[3] = AUC(0 to t) in Sprague-Dawley rat at 5 mg/kg, po; assay type: ADME, organism-based; parameters: dose 5 mg/kg; settings: in vivo
How it was run: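 Male Sprague-Dawley rats (n = 3) given a single oral gavage of 5 mg/kg as a homogeneous opaque suspension in 0.5% methylcellulose; plasma concentration-time curves used to derive mean PK parameters.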

Chain of Tyrosine-protein kinase receptor Tie-1 (Homo sapiens) (P35590 whole entry, the tested form may be a part): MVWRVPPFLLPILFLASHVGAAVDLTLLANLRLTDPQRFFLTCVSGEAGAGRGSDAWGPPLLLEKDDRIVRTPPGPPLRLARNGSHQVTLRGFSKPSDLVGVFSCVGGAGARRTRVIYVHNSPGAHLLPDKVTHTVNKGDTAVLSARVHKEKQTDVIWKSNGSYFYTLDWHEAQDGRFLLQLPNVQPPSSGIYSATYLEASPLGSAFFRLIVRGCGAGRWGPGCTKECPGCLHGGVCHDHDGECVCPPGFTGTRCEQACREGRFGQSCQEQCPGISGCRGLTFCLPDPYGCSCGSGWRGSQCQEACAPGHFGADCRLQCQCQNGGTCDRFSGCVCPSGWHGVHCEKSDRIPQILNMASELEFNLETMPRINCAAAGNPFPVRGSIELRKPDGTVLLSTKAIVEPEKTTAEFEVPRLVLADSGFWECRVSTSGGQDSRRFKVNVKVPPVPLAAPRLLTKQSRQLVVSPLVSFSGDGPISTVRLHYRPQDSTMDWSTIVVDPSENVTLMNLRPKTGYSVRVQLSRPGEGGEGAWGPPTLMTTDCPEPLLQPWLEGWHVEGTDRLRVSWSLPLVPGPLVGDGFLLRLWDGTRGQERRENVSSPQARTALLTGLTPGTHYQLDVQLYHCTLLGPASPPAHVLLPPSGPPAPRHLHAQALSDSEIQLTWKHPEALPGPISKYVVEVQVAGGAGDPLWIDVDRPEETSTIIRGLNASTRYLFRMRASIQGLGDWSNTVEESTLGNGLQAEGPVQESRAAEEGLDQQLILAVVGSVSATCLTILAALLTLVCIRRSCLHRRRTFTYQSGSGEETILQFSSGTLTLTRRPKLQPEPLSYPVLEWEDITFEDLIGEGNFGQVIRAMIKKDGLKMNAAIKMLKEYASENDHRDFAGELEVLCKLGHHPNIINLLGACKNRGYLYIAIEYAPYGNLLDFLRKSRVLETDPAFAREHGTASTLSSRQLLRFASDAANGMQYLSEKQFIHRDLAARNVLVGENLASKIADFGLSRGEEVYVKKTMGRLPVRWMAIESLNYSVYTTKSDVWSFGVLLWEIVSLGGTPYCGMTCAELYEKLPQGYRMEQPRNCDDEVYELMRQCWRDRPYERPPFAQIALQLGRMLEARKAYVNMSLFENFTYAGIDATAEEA
Chain of Cyclin-dependent kinase 18 (Homo sapiens) (Q07002 whole entry, the tested form may be a part): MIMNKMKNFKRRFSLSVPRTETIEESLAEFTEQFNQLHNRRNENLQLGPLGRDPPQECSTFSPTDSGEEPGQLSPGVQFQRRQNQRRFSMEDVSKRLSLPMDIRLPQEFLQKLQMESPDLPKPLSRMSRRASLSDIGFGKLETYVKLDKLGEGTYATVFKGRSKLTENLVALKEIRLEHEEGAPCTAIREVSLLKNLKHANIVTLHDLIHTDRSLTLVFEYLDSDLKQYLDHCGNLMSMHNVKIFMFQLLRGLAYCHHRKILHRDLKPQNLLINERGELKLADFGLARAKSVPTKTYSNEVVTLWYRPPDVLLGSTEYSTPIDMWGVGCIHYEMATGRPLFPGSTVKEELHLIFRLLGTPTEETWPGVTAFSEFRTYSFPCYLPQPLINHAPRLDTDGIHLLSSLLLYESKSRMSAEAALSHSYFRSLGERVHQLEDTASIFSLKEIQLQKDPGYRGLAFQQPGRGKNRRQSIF

Activity [1]: 78%
Activity [2]: 71%
AUC(0-t) [3]: 1340 ng·h/mL
SMILES: COc1ncc(-c2ccc3nccc(/C(C)=C/C(=O)N4CCN(C)CC4)c3c2)cc1NS(=O)(=O)c1ccc(F)cc1F
